Calls of active or inactive are those of the source. The calls are words filed in the database; no cut-off is given here.
Columns and labels:
[1] = Antitumor activity against human A375.X1 cells xenografted in mouse assessed as tumor growth inhibition at 15 mg/kg, po administered every third day for 21 days; format: functional; details: A375.X1, 504 h, time 21 day, read-out: TGI
Outline: (§1)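 Human tumor xenografts in mice. Drugs given orally, as single agents or combined with the PI3K inhibitor. Schedules were daily (QD) or every third day (Q3D) over 21 days. Tumor volume was measured by caliper as (L×W×W)/2. %TGI = 100×[1 − AUC(treatment/d)/AUC(vehicle/d)] from fitted growth curves, with group means. Tumor lysates were immunoblotted for pS6.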

[2] = Antitumor activity against human A2058-X1 cells harboring BRAF V600E/PTEN L112Q/V175/TP53 V274F mutant xenografted in mouse assessed as tumor growth inhibition at 5 mg/kg, po; format: functional; details: A2058-X1, read-out: TGI
Outline: (§2)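 Single-agent dose ranging in human tumor xenograft mice at 2.5, 5 or 10 mg/kg oral. Tumor volume was measured by caliper as (L×W×W)/2. %TGI = 100×[1 − AUC(treatment/d)/AUC(vehicle/d)] from the fitted growth curve per dose group, relative to vehicle.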

DLD-1 [3] = assay: Antitumor activity against human DLD-1 cells xenografted in mouse assessed as tumor growth inhibition at 10 mg/kg, po administered every third day for 21 days in presence of 4-(2-(1H-indazol-4-yl)-6-((4-(methylsulfonyl)piperazin-1-yl)methyl)thieno[3,2-d]pyrimidin-4-yl)morpholine; format: functional; details: DLD-1, 504 h, time 21 day, read-out: TGI; outline: as §1
[4] = target: Serine/threonine-protein kinase pim-3 (Homo sapiens, UniProt Q86V86); assay: Inhibition of PIM3 (unknown origin)
HCT-116 = assay: Antitumor activity against human HCT-116 cells harboring KRAS G13D/PIK3CA […]/CTNNB1 S45del/CDKN2A G23fs mutant xenografted in mouse assessed as tumor growth inhibition at 5 mg/kg, po; format: functional; details: read-out: TGI; outline: as §2
COLO-829 [5] = assay: Antiproliferative activity against human COLO-829 cells assessed as reduction in cell viability incubated for 96 hrs in presence of 4-(2-(1H-indazol-4-yl)-6-((4-(methylsulfonyl)piperazin-1-yl)methyl)thieno[3,2-d]pyrimidin-4-yl)morpholine; format: functional, cell-based
DLD-1 [6] = assay: Antitumor activity against human DLD-1 cells xenografted in mouse assessed as tumor growth inhibition at 3 mg/kg, po administered once a day for 21 days in presence of 4-(2-(1H-indazol-4-yl)-6-((4-(methylsulfonyl)piperazin-1-yl)methyl)thieno[3,2-d]pyrimidin-4-yl)morpholine; format: functional; details: DLD-1, 504 h, time 21 day, read-out: TGI; outline: as §1
FaDu = assay: Antitumor activity against human FaDu cells harboring SMAD4 del/TP53 R248L/CDKN2A mutant xenografted in mouse assessed as tumor growth inhibition at 5 mg/kg, po; format: functional; details: read-out: TGI; outline: as §2
DU-145 = assay: Antitumor activity against human DU-145 cells harboring KRAS G12V/LKB1 K178/TP53 P223L/V274F/CDKN2A/MLH1/SMARCA4/ NF1 P2472H/RB1K715 mutant xenografted in mouse assessed as tumor growth inhibition at 10 mg/kg, po; format: functional; details: read-out: TGI; outline: as §2
A2058 [7] = assay: Antitumor activity against human A2058 cells harboring BRAF V600E/PTEN deletion mutant xenografted in mouse assessed as suppression of ERK phosphorylation at 15 mg/kg, po administered every third day for 21 days and measured after 8 hrs post dose by western blot analysis; format: functional, organism-based; details: time 512.0 hrs
NCI-H441 = assay: Antitumor activity against human NCI-H441 cells harboring KRAS G12V/TP53 R158L/MET high mutant xenografted in mouse assessed as tumor growth inhibition at 5 mg/kg, po; format: functional; details: read-out: TGI
Outline: (§3)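 Human tumor xenografts in mice were dosed orally at the indicated mg/kg. Tumor volume was measured with calipers as (L×W×W)/2. %TGI = 100 × [1 − (AUC treatment/d)/(AUC vehicle/d)], using the area under the fitted tumor-growth curve per day for each dose group relative to vehicle.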

[8] = target: Mitogen-activated protein kinase 14 (Homo sapiens, UniProt Q16539); assay: Inhibition of p38alpha (unknown origin)
Mitogen-activated protein kinase 14, sequence (Q16539 whole entry): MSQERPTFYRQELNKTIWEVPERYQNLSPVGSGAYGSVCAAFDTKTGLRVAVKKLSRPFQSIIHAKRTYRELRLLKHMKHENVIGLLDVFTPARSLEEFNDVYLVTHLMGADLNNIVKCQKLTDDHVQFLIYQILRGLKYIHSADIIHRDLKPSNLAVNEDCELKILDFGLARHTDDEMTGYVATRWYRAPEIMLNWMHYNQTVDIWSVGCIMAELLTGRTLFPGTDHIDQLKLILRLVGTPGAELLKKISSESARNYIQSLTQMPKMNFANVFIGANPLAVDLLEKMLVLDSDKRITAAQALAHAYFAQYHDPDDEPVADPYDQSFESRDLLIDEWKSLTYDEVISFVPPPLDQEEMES

A2058 [9] = assay: Antitumor activity against human A2058 cells harboring BRAF V600E/PTEN deletion mutant xenografted in mouse assessed as suppression of AKT phosphorylation at 15 mg/kg, po administered every third day for 21 days and measured after 72 hrs post dose by Western blot analysis; format: functional, organism-based; details: time 576.0 hrs
A2058 [10] = assay: Antitumor activity against human A2058 cells harboring BRAF V600E/PTEN deletion mutant xenografted in mouse assessed as increase in Bims level at 15 mg/kg, po administered every third day for 21 days and measured after 8 hrs post dose in presence of 4-(2-(1H-indazol-4-yl)-6-((4-(methylsulfonyl)piperazin-1-yl)methyl)thieno[3,2-d]pyrimidin-4-yl)morpholine by Western blot analysis; format: functional, organism-based; details: time 512.0 hrs
COLO-829 [11] = assay: Antiproliferative activity against human COLO-829 cells assessed reduction in cell viability incubated for 4 days in presence of 4-(2-(1H-indazol-4-yl)-6-((4-(methylsulfonyl)piperazin-1-yl)methyl)thieno[3,2-d]pyrimidin-4-yl)morpholine by celltiter-glo assay; format: functional; details: time 4 day
Outline: (§4)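 4-day CellTiter-Glo viability read-out on melanoma lines, cells exposed to increasing concentrations of each inhibitor alone and in combination.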

[12] = target: G protein-coupled receptor kinase 5 (Homo sapiens, UniProt P34947); assay: Inhibition of GRK5 (unknown origin)
G protein-coupled receptor kinase 5, sequence (P34947 whole entry): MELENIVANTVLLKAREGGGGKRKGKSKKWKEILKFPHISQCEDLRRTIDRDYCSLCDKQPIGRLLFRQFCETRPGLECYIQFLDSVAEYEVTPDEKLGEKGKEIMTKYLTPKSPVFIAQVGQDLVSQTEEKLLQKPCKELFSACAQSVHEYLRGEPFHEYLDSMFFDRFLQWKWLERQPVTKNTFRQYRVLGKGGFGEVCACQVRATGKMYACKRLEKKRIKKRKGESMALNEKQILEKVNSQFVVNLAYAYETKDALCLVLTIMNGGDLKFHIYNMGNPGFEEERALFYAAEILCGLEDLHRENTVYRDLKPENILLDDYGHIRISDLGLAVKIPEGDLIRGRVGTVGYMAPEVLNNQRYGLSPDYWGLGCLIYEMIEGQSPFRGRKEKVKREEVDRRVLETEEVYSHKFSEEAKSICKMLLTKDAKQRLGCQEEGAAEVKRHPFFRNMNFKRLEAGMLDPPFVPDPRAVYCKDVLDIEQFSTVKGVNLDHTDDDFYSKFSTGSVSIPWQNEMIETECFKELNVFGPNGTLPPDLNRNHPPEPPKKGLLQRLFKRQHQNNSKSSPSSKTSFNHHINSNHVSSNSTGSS

[13] = target: Homeodomain-interacting protein kinase 1 (Homo sapiens, UniProt Q86Z02); assay: Inhibition of HIPK1 (unknown origin)
Homeodomain-interacting protein kinase 1, sequence (Q86Z02 whole entry): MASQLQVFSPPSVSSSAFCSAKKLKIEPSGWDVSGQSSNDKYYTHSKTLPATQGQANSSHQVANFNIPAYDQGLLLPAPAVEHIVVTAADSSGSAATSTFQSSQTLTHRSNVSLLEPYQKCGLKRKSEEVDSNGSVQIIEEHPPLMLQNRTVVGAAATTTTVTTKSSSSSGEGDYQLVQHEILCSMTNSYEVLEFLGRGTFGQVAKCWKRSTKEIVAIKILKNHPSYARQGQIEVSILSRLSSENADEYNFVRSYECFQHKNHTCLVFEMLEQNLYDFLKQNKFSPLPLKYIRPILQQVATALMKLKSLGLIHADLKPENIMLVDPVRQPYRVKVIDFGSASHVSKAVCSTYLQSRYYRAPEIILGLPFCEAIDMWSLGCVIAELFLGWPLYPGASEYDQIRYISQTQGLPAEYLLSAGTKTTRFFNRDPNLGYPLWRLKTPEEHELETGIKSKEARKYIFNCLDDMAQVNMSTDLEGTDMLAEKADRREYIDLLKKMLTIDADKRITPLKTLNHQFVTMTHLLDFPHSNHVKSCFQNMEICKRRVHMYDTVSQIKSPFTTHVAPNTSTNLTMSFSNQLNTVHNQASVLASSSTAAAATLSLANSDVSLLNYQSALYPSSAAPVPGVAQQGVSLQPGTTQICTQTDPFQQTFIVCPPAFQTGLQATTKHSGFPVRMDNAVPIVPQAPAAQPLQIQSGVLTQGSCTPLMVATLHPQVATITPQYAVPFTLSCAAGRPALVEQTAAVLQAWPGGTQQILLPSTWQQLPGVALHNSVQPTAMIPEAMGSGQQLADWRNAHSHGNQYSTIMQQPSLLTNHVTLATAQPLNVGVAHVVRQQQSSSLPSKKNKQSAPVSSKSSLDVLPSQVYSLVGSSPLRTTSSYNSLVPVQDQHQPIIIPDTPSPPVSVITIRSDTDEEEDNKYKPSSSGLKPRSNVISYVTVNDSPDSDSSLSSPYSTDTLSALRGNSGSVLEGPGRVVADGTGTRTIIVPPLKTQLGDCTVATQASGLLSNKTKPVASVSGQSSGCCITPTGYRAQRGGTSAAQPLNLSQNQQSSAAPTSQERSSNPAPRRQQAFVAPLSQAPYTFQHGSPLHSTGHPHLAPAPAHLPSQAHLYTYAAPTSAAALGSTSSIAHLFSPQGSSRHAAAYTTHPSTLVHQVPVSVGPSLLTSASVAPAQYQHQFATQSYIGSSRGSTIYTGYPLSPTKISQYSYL

Focal adhesion kinase 1 = Focal adhesion kinase 1 (Homo sapiens, UniProt Q05397); assay: Inhibition of FAK (unknown origin)
Focal adhesion kinase 1, sequence (Q05397 whole entry): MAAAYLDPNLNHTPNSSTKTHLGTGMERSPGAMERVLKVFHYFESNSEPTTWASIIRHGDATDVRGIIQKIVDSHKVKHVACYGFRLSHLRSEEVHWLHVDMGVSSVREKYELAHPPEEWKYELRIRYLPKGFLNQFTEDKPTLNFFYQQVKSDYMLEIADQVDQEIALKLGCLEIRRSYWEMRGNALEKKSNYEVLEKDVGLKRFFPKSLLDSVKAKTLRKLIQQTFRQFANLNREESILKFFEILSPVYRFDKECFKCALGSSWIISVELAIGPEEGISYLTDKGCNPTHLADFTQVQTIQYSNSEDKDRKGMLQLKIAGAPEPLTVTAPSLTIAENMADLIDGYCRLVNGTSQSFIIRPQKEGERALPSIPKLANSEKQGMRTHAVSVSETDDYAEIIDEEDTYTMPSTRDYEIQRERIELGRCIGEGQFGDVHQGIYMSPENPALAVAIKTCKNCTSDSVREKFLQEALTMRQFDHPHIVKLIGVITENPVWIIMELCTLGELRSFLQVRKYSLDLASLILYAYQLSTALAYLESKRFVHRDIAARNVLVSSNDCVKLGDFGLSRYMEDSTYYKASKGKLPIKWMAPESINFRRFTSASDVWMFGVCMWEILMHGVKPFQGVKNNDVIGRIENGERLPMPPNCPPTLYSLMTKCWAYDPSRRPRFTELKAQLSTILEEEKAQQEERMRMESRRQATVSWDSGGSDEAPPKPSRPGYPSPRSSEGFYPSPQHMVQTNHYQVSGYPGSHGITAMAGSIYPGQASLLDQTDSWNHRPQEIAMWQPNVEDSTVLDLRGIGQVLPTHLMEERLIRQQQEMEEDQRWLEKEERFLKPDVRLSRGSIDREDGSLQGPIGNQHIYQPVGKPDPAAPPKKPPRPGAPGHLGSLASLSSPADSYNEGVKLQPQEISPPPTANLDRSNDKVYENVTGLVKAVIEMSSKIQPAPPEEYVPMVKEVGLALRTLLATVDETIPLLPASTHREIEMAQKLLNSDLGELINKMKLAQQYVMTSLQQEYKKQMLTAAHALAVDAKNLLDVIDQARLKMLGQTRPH

888-mel = assay: Inhibition of ERK phosphorylation in human 888-mel cells incubated for 24 hrs by immunoblotting analysis; format: cell-based
A375.X1 = assay: Antitumor activity against human A375.X1 cells xenografted in mouse assessed as reduction in ERK phosphorylation at 1 to 10 mg/kg, po by Western blot analysis; format: functional, organism-based; details: dose 1-10 mg/kg, time 74-96 hrs, TDE = time-dependent effect
Outline: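 A375.X1 xenograft mice were dosed orally at 1, 3, 5 or 10 mg/kg once daily for 3 days. Tumors were collected 2, 8 and 24 h after the last dose, pulverized frozen and resolved by 4–12% SDS-PAGE. p-ERK1/2 and t-ERK1/2 were measured by Western blot and quantified by band intensity, relative to vehicle-treated mice (0 h).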

NCI-H460 = assay: Antitumor activity against human NCI-H460 cells harboring KRAS Q61H/PIK3CA E545K/LKB1 Q37/CDKN2A mutant xenografted in mouse assessed as tumor growth inhibition at 10 mg/kg, po; format: functional; details: read-out: TGI; outline: as §3
DLD-1 [14] = assay: Antitumor activity against human DLD-1 cells xenografted in mouse assessed as tumor growth inhibition at 3 mg/kg, po administered once a day for 21 days; format: functional; details: DLD-1, 504 h, time 21 day, read-out: TGI; outline: as §1
Malme-3M = assay: Antiproliferative activity against human Malme-3M cells assessed reduction in cell viability incubated for 4 days in presence of 4-(2-(1H-indazol-4-yl)-6-((4-(methylsulfonyl)piperazin-1-yl)methyl)thieno[3,2-d]pyrimidin-4-yl)morpholine by celltiter-glo assay; format: functional; details: time 4 day; outline: as §4
[15] = target: MAP kinase-activated protein kinase 2 (Homo sapiens, UniProt P49137); assay: Inhibition of MAPKAP2 (unknown origin)
MAP kinase-activated protein kinase 2, sequence (P49137 whole entry): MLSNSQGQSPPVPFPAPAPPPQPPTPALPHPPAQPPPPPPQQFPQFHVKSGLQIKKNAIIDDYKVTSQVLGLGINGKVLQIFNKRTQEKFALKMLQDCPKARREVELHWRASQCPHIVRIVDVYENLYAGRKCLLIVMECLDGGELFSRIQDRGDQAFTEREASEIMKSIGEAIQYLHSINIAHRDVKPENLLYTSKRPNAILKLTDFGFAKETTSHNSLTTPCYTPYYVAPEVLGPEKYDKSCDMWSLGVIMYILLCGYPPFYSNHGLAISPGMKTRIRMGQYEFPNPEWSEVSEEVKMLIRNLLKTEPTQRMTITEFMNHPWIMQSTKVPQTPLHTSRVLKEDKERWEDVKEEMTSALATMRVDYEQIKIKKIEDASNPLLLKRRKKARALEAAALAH

SMILES: O=C(c1ccc(F)c(F)c1Nc1ccc(I)cc1F)N1CC(O)([C@@H]2CCCCN2)C1 [COBIMETINIB]
- inhibition in vivo at 15 mg/kg [1]: 75%
- inhibition in vivo at 5 mg/kg [2]: 45%
- inhibition in vivo at 10 mg/kg (DLD-1 [3]): 72%
- IC50 [4]: > 10 µM
- inhibition in vivo at 5 mg/kg (HCT-116): 68.7%
- Activity (COLO-829 [5]): inactive
- inhibition in vivo at 3 mg/kg (DLD-1 [6]): 88%
- inhibition in vivo at 5 mg/kg (FaDu): 94%
- inhibition in vivo at 10 mg/kg (DU-145): 77%
- Activity (A2058 [7]): Active
- inhibition in vivo at 5 mg/kg (NCI-H441): 59%
- IC50 [8]: > 10 µM
- Activity (A2058 [9]): Active
- Activity (A2058 [10]): Active
- Activity (COLO-829 [11]): 60%
- IC50 [12]: > 10 µM
- IC50 [13]: > 10 µM
- IC50 (Focal adhesion kinase 1): > 10 µM
- inhibition (888-mel): Active
- Activity (A375.X1): Tde
- inhibition in vivo at 10 mg/kg (NCI-H460): 9%
- inhibition in vivo at 3 mg/kg (DLD-1 [14]): 47%
- Activity (Malme-3M): 60%
- IC50 [15]: > 10 µM
